Source: publication PMC10016935 (RSC Advances, 2023)
Where two headings read alike, the source gives them in different places. One block for each compound: values may come before it.

Experiments:
HSV-2 = settings: read-out: EC50 HSV-2; cell-based antiviral activity; cited from earlier work
HSV-1 [1] = assay: HSV replication inhibition assay, HSV-1 in Vero cells; type: cell-based, herpes simplex virus-1; settings: for EC50: read-out: HSV-1 EC50 (μM) ± SD; for Selectivity CC50/EC50: Vero CC50 / HSV-1 EC50
In short: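 Confluent Vero monolayers (24-well) got compound in PBS with 2% newborn calf serum and 2 mM L-glutamine, in duplicate, plus clinical-isolate virus at 2 × 10^4 PFU per well, for 1 h at 37 °C. Washed, then compound in DMEM for 24 h. Non-toxic wells (phase-contrast check) were titred by plaque assay (methanol, Giemsa). EC50 used serial dilutions in 96-well format, three-parameter fit, bottom zero.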

[2] = tested on: mutant of HSV-1 resistant to acyclovir (TK−); assay: Replication inhibition of acyclovir-resistant HSV-1 mutant; type: cell-based, herpes simplex virus-1; settings: Fig. 2C
HSV-1 [3] = settings: read-out: EC50 HSV-1; cell-based antiviral activity; cited from earlier work
Cytotoxicity assay = type: cell-based; settings: African green monkey, Vero cells
In short: (§1)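 Vero cells in 96-well plates in DMEM with 3% bovine growth serum and 3% newborn calf serum. Serial compound dilutions in medium with 1% DMSO were added 24 h after plating, in duplicate. After 24 or 48 h, MTS was added for 90 min and A490 read. CC50 came from a four-parameter variable-slope fit with bottom fixed at zero.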

Vero cells = assay: Cytotoxicity assay; type: cell-based; settings: read-out: Vero CC50 (μM) ± SD, 48 h, MTS, 2 to 4 independent runs
In short: as §1

Compound: Nc1nc2c(ncn2COCCO)c(=O)[nH]1 [acyclovir]
EC50 (HSV-2): 1400 nM
inhibition of wild-type HSV-1 (HSV-1 [1]; wild-type virus, Fig. 2C): inhibited only the wild-type virus
inhibition of ACV-resistant HSV-1 [2]: inhibited only the wild-type virus
EC50 (HSV-1 [3]): 170 nM

Compound: Cc1cc(O)c(=O)c(O)cc1C(=O)N1CCc2cc(C3CCCCC3)ccc2C1 [compound 64, 4-(6-Cyclohexyl-1,2,3,4-tetrahydroisoquinoline-2-carbonyl)-2,7-dihydroxy-5-methylcyclohepta-2,4,6-trien-1-one]
EC50 (HSV-1 [1]; Human alphaherpesvirus 1, Vero): 0.072 ± 0.021 µM
Selectivity CC50/EC50 (HSV-1 [1]; listed as C00065): 1050
CC50 at 48 h (Cytotoxicity assay): 75700 ± 5300 nM

Compound: Cc1cc(O)c(=O)c(O)cc1C(=O)NCC1(c2ccc(C(C)C)cc2)CCCC1 [compound 65, Dihydroxy-N-((1-(4-isopropylphenyl)cyclopentyl)methyl)-2-methyl-5-oxocyclohepta-1,3,6-triene-1-carboxamide]
Selectivity CC50/EC50 (HSV-1 [1]): 302
EC50 (HSV-1 [1]; Vero cells, 3 to 4 independent runs): 0.306 ± 0.016 µM
CC50 (Vero cells): 92.5 ± 7.5 µM

The next lines start with results.

EC50 (HSV-1 [1]; Human alphaherpesvirus 1, Vero): 0.244 ± 0.097 µM
Compound: Cc1cc(O)c(=O)c(O)cc1C(=O)Nc1ccc2ccc3cccc4ccc1c2c34 [compound 63, 4,6-Dihydroxy-2-methyl-5-oxo-N-(pyren-1-yl)cyclohepta-1,3,6-triene-1-carboxamide]
CC50 at 48 h (Cytotoxicity assay): 74200 ± 8700 nM

EC50 (HSV-1 [1]; Human alphaherpesvirus 1, Vero): 0.296 ± 0.054 µM
Compound: Cc1cc(O)c(=O)c(O)cc1C(=O)N1CCC2(CC1)C1CC3CC(C1)CC2C3 [compound 66, 2,7-Dihydroxy-4-methyl-5-(spiro[adamantane-2,4′-piperidine]-1′-carbonyl)cyclohepta-2,4,6-trien-1-one]
CC50 at 48 h (Cytotoxicity assay): 23700 ± 3800 nM
